In the library only some 5.1% were active in any assay of this set; here they are far more common.
STAT3 inh: STAT3 signaling inhibition; U3A cells, IL-6 STAT3-luciferase reporter, luminescence; host cell line lacks STAT1; inhibition, % at 5.5 µM; AID 862; hit rate 0.89% among 190,000;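 active means inhibition above the mean inhibition across all screened compounds plus 3 SD, cut at about 44% in these data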;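 further: 0% = DMSO only wells and 100% = 100 µM nifuroxazide control wells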
APP 5'UTR act: APP 5'UTR luciferase reporter activation; SH-SY5Y APP 5'UTR luciferase reporter, luminescence; zero percent = DMSO vehicle wells; activation, % at 2 µM; hit rate 1% among 190,000; AID 1276;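 active means activation above a set limit, based on mean plus 3 SD of controls, cut at about 140% in these data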
STAT1 inh: reduces IFN-gamma driven STAT1 reporter signal; inhibition, % at 5.5 µM; AID 920; hit rate 0.35% among 200,000; NIH 3T3 STAT1-luciferase reporter, luminescence;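 active means inhibition above a set limit, the mean inhibition across all tested compounds plus 3 SD, cut at about 34% in these data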;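 further: 0% = IFN-gamma with DMSO and 100% = IFN-gamma with 300 µM nifuroxazide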
STAT3 activator: activators of IL-6 induced STAT3 signaling; hit rate 0.91% among 190,000; U3A cells, IL-6 STAT3-luciferase reporter, luminescence; 100% = signal with IL-6 EC80 alone; activation (% of control), % at 5.6 µM; AID 871;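 active means activation above the screen-wide mean of compound activation plus 3 SD, cut at about 130% in these data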;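 further: 0% = background luminescence of wells with medium and substrate only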
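system = STAT3-luciferase reporter U3A cells | reagent = IL-6 stimulus at 33 ng/mL final | timing = 1 h compound pre-exposure, 6 h IL-6 stimulation, 37 °C | measured by = luminescence | evaluation = % activation versus median of IL-6-stimulated wells | control set = IL-6-only wells as 100% reference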
NF-kB neuron act: NF-kB expression increase, human neuronal cells. hit rate 1.6% among 190,000. NF-kB reporter expression; active compounds read high. fold change at 12.5 µM. AID 1239; in the data active means fold change above about 3.3
STAT1 activator: activators of IFN-gamma induced STAT1 signaling. hit rate 2.6% among 200,000. NIH 3T3 STAT1-luciferase reporter, luminescence; 100% = IFN-gamma alone, no compound. activation (% of control), % at 5.5 µM;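 active means activation above the screen-wide mean activation plus 3 SD, cut at about 130% in these data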;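 further: raw ratio to IFN-gamma control signal so 100% means no change and 0% no light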
* hit, by the source's call; x = no result shown.

SMILES | STAT3 inh | APP 5'UTR act | STAT1 inh | STAT3 activator | NF-kB neuron act | STAT1 activator
CC(C)CN(C(=O)CSc1nn(-c2ccc(Cl)cc2)c(=S)s1)C1CCS(=O)(=O)C1 (stereo unspecified) | -7 | 10 | 10 | 103 | 1.3 | 92
C=CCNc1nc(-c2ccc(OC)cc2OC)cs1 | -17 | 50 | -56 | 118 | 3.4* | 150*
O=C(NCC1CCCN(Cc2ccc3nonc3c2)C1)c1cccc(C(F)(F)F)c1 (stereo unspecified) | 7 | 12 | 11 | 95 | 1 | 89
C/C(=N\Nc1cccc(C(=O)O)c1)c1ccc(Cl)s1 | 8 | 86 | -37 | 98 | 2.1 | 135*
Oc1ccc(CN2CCCCC2)c2cccnc12 | 4 | -88 | -1 | 100 | 11* | 99
Cc1c(-n2cc(C(=O)c3cc(Br)ccc3O)cc(C#N)c2=O)c(=O)n(-c2ccccc2)n1C | 2 | x | -5 | 97 | 0.93 | 104
N#Cc1c2ccc(O)cc2n2ccccc12 | 42 | -19 | 4 | 68 | 0.88 | 94
CCCc1cc(=O)[nH]c(SCC(=O)N2CCN(S(=O)(=O)c3ccc(Cl)cc3)CC2)n1 | 0 | 7 | 0 | 100 | 1.1 | 100
O=[N+]([O-])c1ccc2nc(/C=C/c3ccc(Cl)cc3)[nH]c2c1 | 20 | 136* | 19 | 86 | 0.97 | 83
O=C(NC(=S)Nc1nc2c(s1)CSc1ccccc1-2)c1ccccc1 | -82 | -5 | 15 | 167* | 1.2 | 87
O=C(COc1ccccc1[N+](=O)[O-])N/N=C/c1cccc(OC(=O)c2ccc3c(c2)OCO3)c1 | 8 | 48 | -45 | 92 | 2.5 | 141*
COC(=O)CSc1nc2cc(OC)ccc2cc1C#N | 14 | 155* | -45 | 94 | 14* | 142*
CCS(=O)(=O)N1Cc2ccccc2CC1C(=O)Nc1nc(C)cs1 (stereo unspecified) | 12 | 104 | -36 | 91 | 1.1 | 134*
Cc1cc(-c2c(C)[nH]n(-c3ccc(Cl)cc3)c2=O)n[nH]1 | 1 | 22 | -6 | 109 | 1.1 | 105
CCCCc1n[nH]c2c1/C(=N/O)CC(c1ccccc1)C2 (stereo unspecified) | 38 | 8 | 0 | 73 | 1.2 | 100
CC(C)CCNC(=O)CN(Cc1cccs1)C(=O)CCC(=O)Nc1nccs1 | 4 | -12 | 3 | 102 | 0.81 | 97
S=C(NCCc1ccccc1)Nc1cnc2ccccc2c1 | 8 | -1 | -29 | 96 | 1.8 | 125
CCCCNC(=O)C(=O)N/N=C/c1ccc(OCC(=O)Nc2cccc(OC)c2)c(OC)c1 | 3 | 8 | -3 | 101 | 0.84 | 102
O=C(N/N=C/C=C/c1ccccc1[N+](=O)[O-])c1cccs1 | 4 | 9 | -10 | 94 | 4.2* | 109
Cc1sc2ncnc(NCC3CCCO3)c2c1C (stereo unspecified) | 26 | 7 | 19 | 81 | 0.74 | 82
O=C(Cc1ccc([N+](=O)[O-])cc1)Nc1ccc(Cl)cc1 | -3 | 9 | 0 | 104 | 1.2 | 98
O=C(O)c1cccc(-c2nc3ccccc3[nH]2)c1 | 65* | 15 | 55* | 44 | 1.7 | 50
O=C(/C=C/c1ccco1)Nc1nc(-c2ccccn2)cs1 | -18 | 14 | -31 | 114 | 0.76 | 129*
CN(C)/C=C/C(=O)c1ccc(Cl)cc1Cl | -3 | 6 | -7 | 106 | 0.9 | 103
CCOc1ncccc1C(=O)OCC(=O)c1cc(C)n(Cc2ccco2)c1C | 6 | 164* | -20 | 99 | 4.6* | 118
SMILES | STAT3 inh | APP 5'UTR act | STAT1 inh | STAT3 activator | NF-kB neuron act | STAT1 activator
c1coc(CNc2nc(-c3cccs3)cs2)c1 | 6 | 40 | -31 | 96 | 2.5 | 127
COCCNC(=S)NNc1ccccc1[N+](=O)[O-] | -41 | 42 | -4 | 136* | 1.1 | 102
Cc1ccc(Nc2c([N+](=O)[O-])c(=O)n(C)c3ccccc23)cc1C | 5 | -7 | 9 | 104 | 0.58 | 92
O=[N+]([O-])c1nn(-c2ccc3c(c2)OCCO3)n(O)c1=Nc1ccc(Cl)cc1 | 39 | -14 | 4 | 70 | 0.46 | 97
Nc1ccc2oc(-c3cccs3)nc2c1 | 15 | 85 | -54 | 89 | 2.4 | 149*
S=c1[nH]nc(-c2ccccn2)n1/N=C/c1ccc(-c2ccccc2Br)o1 | -23 | 5 | 3 | 118 | 1.1 | 97
Cc1ccc(S(=O)(=O)NC(=O)c2ccc(-c3ccc(-c4ccccc4)cc3)o2)c(C)c1 | 0 | 8 | -4 | 98 | 1.1 | 104
O=C(OCc1nc2ccccc2s1)c1ccco1 | -30 | 87 | -49 | 133 | 1.1 | 143*
Cc1c(S(=O)(=O)N2CCCC(C(=O)O)C2)cnn1C (stereo unspecified) | 2 | 29 | 3 | 100 | 0.97 | 96
c1ccc2oc(SCc3cn4ccccc4n3)nc2c1 | 12 | 125 | -33 | 93 | 3.4* | 131*
CCC(=O)NC(c1ccccc1OC)c1ccc2cccnc2c1O (stereo unspecified) | 21 | -89 | 7 | 84 | 6.9* | 95
CN(C)CCNc1ncnc2c1cnn2-c1ccc(Cl)cc1 | 3 | 92 | -19 | 105 | 2.3 | 118
CC(C)c1ccc(OCc2cccc(C(=O)N/N=C/c3cccnc3)c2)cc1 | 57* | 103 | 36* | 53 | 2 | 66
Fc1ccccc1CSc1ccc(-c2ccco2)nn1 | 16 | 64 | -28 | 89 | 4.9* | 125
Cc1sc(NC(=O)C2CCCCC2)c(C#N)c1-c1ccccc1 | -9 | 46 | -33 | 111 | 1.4 | 130*
Nn1c(SCc2ccccc2)nc2c(cnn2-c2ccccc2)c1=O | 8 | 93 | -39 | 98 | 2.1 | 135*
CCN(CC)C(=O)c1ccc2c3c(cccc13)C(=O)N(CCc1ccc(OC)c(OC)c1)C2=O | 11 | 8 | -7 | 93 | 0.32 | 106
COc1cccc(CN2CCNC(=O)C2CC(=O)NCc2cc(C(C)C)no2)c1 (stereo unspecified) | 5 | 6 | 7 | 98 | 1.1 | 92
O=c1cc(-c2ccccc2)[nH]c2nc3ccccc3n12 | 36 | 116 | 6 | 73 | 4.8* | 94
CCCc1cc(=O)n2[nH]c(C(F)(F)F)nc2n1 | -2 | -4 | -2 | 107 | 1.1 | 102
CCOC(=O)/C=C/C(=O)Nc1nccs1 | 2 | -5 | 31 | 97 | 1.2 | 71
COc1ccc(/C=C/c2nc3ccccc3n2C)cc1 | 102* | -19 | 94* | 10 | 0.85 | 14
COc1cc(/C=N/NC(=O)c2ccc(-c3ccccc3)cc2)cc(OC)c1OC | -40 | -5 | -14 | 134* | 0.98 | 112
C/C(CC(=O)Nc1ccc2c(c1)OCCO2)=N\NC(=O)c1ccccn1 | 11 | 136* | -29 | 97 | 1.1 | 128
Cc1ccc(Nc2ncccc2C(N)=O)cc1 | 18 | 82 | -30 | 88 | 3.3 | 127
COc1ccc(CC(=O)Nc2nnc(C(C)C)s2)cc1 | 5 | 16 | -4 | 100 | 1.4 | 102
Cc1cc(C)cc(N(C(=O)CNC(=O)c2cccs2)C(C(=O)NC2CCCC2)c2cccnc2)c1 (stereo unspecified) | 12 | -1 | 36* | 95 | 1.2 | 68

High-throughput results as filed in PubChem.
